Measured values taken from ChEMBL document CHEMBL1828528, “Acyclic nucleoside thiophosphonates as potent inhibitors of HIV and HBV replication” (Eur J Med Chem, 2011).

Columns and labels:
[1] = molecular target: Human immunodeficiency virus type 1 reverse transcriptase (Human immunodeficiency virus 1, UniProt Q72547); assay: Inhibition of wild-type HIV1 subtype B reverse transcriptase assessed as incorporation of [3H]dTTP
In short: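 Recombinant clade B HIV-1 WT RT p66/p51, co-expressed with protease in E. coli, affinity-purified and active-site titrated. Diphosphate forms assayed on activated calf thymus DNA with [3H]dTTP. Aliquots spotted in duplicate on DE81 discs, washed with ammonium formate pH 8.0 and ethanol, then scintillation counted. IC50 averaged over ≥3 independent experiments.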

[2] = system: Human immunodeficiency virus 1; assay: Antiviral activity against 100 TCID50 wild-type Human immunodeficiency virus 1 3B infected in CEM cells assessed as inhibition of syncytia formation after 4 days by microscopic analysis; type: functional, organism-based; conditions: CCRF-CEM, 96 h
In short: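 Human CEM cells (~3 × 10^5 cells/cm3) infected with 100 CCID50/mL HIV-1 IIIB and seeded into wells holding compound dilutions. After 4 days at 37 °C, giant-cell (syncytium) formation was scored microscopically. EC50 is the concentration inhibiting syncytia formation by 50%.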

[3] = system: Human immunodeficiency virus 2; assay: Antiviral activity against 100 TCID50 wild-type Human immunodeficiency virus type 2 ROD infected in C8166 cells assessed as inhibition of syncytia formation after 4 days by microscopic analysis; type: functional, organism-based; conditions: Human immunodeficiency virus 2, ISOLATE ROD, C8166, 96 h
[4] = (§1) Cytotoxicity against human CEM cells; type: cell-based, CCRF-CEM; conditions: CCRF-CEM (CEM) cells
In short: (§2)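 Mock-infected CEM cells cultured alongside the anti-HIV assay with compound dilutions for 4 days at 37 °C. CC50 is the concentration inhibiting CEM cell proliferation by 50%.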

[5] = system: Human immunodeficiency virus 1; assay: Antiviral activity against 125 TCID50 wild type HIV1 LAI infected in human H9 cells assessed as reduction in viral replication measured on day 7 post infection by reverse transcriptase activity; type: functional, organism-based; conditions: Human immunodeficiency virus 1, LAI, H9, 168 h
In short: (§3)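 PHA-P-activated PBMC (1.5 × 10^5; donor cells stimulated 3 days with 1 μg/mL PHA-P plus 5 IU/mL IL-2) or H9 cells (5 × 10^5) in RPMI-1640/10% FCS. Cells pre-treated 30 min with graded compound concentrations, then infected with HIV-1 LAI (100 or 125 TCID50). Supernatant RT activity read on day 7. EC50 from quadratic fit of % inhibition; triplicates, PBMC repeated with a second donor.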

[6] = system: Human immunodeficiency virus 1; assay: Antiviral activity against 6250 TCID50 wild type HIV1 LAI infected in human H9 cells assessed as reduction in viral replication measured on day 7 post infection by reverse transcriptase activity; type: functional, organism-based; conditions: Human immunodeficiency virus 1, LAI, H9, 168 h
In short: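 H9 cells in RPMI-1640/10% FCS given graded compound concentrations, then infected with a high inoculum of 6250 TCID50 HIV-1 LAI. Supernatant reverse transcriptase activity measured on day 7 post infection. EC50 taken as the concentration giving 50% reduction of viral replication.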

[7] = system: Human immunodeficiency virus 1; assay: Antiviral activity against 100 TCID50 wild type HIV1 LAI infected in human PBMC assessed as reduction in viral replication measured on day 7 post infection by reverse transcriptase activity; type: functional, organism-based; conditions: Human immunodeficiency virus 1, LAI, 168 h; in short: as §3
[8] = Cytotoxicity against […]-activated human PBMC on day 7 by MTT assay; type: cell-based
In short: (§4)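 Uninfected PHA-P-activated PBMC and H9 cells exposed to graded compound concentrations. Viability by MTT on day 7. CC50 from quadratic fit of % viability against concentration; triplicates.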

[9] = Cytotoxicity against […]-activated human H9 cells on day 7 by MTT assay; type: cell-based; in short: as §4
[10] = system: Human immunodeficiency virus 1; assay: Antiviral activity against HIV1 clade A isolate 4113 infected in human H9 cells assessed as inhibition of viral replication; type: functional, organism-based; conditions: Human immunodeficiency virus 1, clade A isolate 4113, H9
In short: (§5)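 H9 cells infected with HIV-1 clinical isolates of clades A, B, C, D, A/E, F and G, in the presence of graded compound concentrations. EC50 is the concentration reducing viral replication by 50%.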

[11] = system: Human immunodeficiency virus 1; assay: Antiviral activity against HIV1 clade B isolate 2101 infected in human H9 cells assessed as inhibition of viral replication; type: functional, organism-based; conditions: Human immunodeficiency virus 1, clade B isolate 2101, H9; in short: as §5
[12] = system: Human immunodeficiency virus 1; assay: Antiviral activity against HIV1 clade B isolate 2056 infected in human H9 cells assessed as inhibition of viral replication; type: functional, organism-based; conditions: Human immunodeficiency virus 1, clade B isolate 2056, H9; in short: as §5
[13] = system: Human immunodeficiency virus 1; assay: Antiviral activity against HIV1 clade B isolate 1722 infected in human H9 cells assessed as inhibition of viral replication; type: functional, organism-based; conditions: Human immunodeficiency virus 1, clade B isolate 1722, H9; in short: as §5
[14] = system: Human immunodeficiency virus 1; assay: Antiviral activity against HIV1 clade C isolate 2914 infected in human H9 cells assessed as inhibition of viral replication; type: functional, organism-based; conditions: Human immunodeficiency virus 1, clade C isolate 2914, H9; in short: as §5
[15] = system: Human immunodeficiency virus 1; assay: Antiviral activity against HIV1 clade C isolate 4110 infected in human H9 cells assessed as inhibition of viral replication; type: functional, organism-based; conditions: Human immunodeficiency virus 1, clade C isolate 4110, H9; in short: as §5
[16] = system: Human immunodeficiency virus 1; assay: Antiviral activity against HIV1 clade D isolate 1649 infected in human H9 cells assessed as inhibition of viral replication; type: functional, organism-based; conditions: Human immunodeficiency virus 1, clade D isolate 1649, H9; in short: as §5
[17] = system: Human immunodeficiency virus 1; assay: Antiviral activity against HIV1 clade A/E isolate 2165 infected in human H9 cells assessed as inhibition of viral replication; type: functional, organism-based; conditions: Human immunodeficiency virus 1, clade A/E isolate 2165, H9; in short: as §5
[18] = system: Human immunodeficiency virus 1; assay: Antiviral activity against HIV1 clade F isolate 2338 infected in human H9 cells assessed as inhibition of viral replication; type: functional, organism-based; conditions: Human immunodeficiency virus 1, clade F isolate 2338, H9; in short: as §5
[19] = system: Human immunodeficiency virus 1; assay: Antiviral activity against HIV1 clade G isolate 3187 infected in human H9 cells assessed as inhibition of viral replication; type: functional, organism-based; conditions: Human immunodeficiency virus 1, clade G isolate 3187, H9; in short: as §5
[20] = system: Hepatitis B virus; assay: Antiviral activity against Hepatitis B virus infected in human HepAD38 cells assessed as reduction in viral DNA level after 6 days by real time quantitative PCR analysis; type: functional, organism-based; conditions: HePAD38, 144 h
In short: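 Tetracycline-regulated HepAD38 cells (5 × 10^5) induced after 2–3 days by PBS wash and feeding with medium lacking tetracycline and G418, with or without compound. Medium changed at day 3. Intracellular HBV DNA quantified by TaqMan Q-PCR at day 6 post induction against a full-genome plasmid standard curve, expressed as % of untreated. Actives retested.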

[21] = system: Human alphaherpesvirus 1; assay: Antiviral activity against Herpes simplex virus type 1 KOS infected in HEL cells assessed as inhibition of virus-induced cytopathic effect; type: functional, organism-based; conditions: Human alphaherpesvirus 1, KOS
In short: (§6)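 Confluent HEL cell monolayers inoculated with 100 CCID50 of virus. Compounds added after a 1–2 h adsorption period. Virus-induced cytopathic effect scored microscopically at 3 days post infection as % of untreated controls. EC50 derived from graphical plots.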

[22] = system: Human alphaherpesvirus 1; assay: Antiviral activity against TK-deficient and ACR-resistant Herpes simplex virus type 1 KOS infected in HEL cells assessed as inhibition of virus-induced cytopathic effect; type: functional, organism-based; conditions: Human alphaherpesvirus 1, KOS; in short: as §6
[23] = system: Human alphaherpesvirus 2; assay: Antiviral activity against Herpes simplex virus type 2 G infected in HEL cells assessed as inhibition of virus-induced cytopathic effect; type: functional, organism-based; conditions: Human alphaherpesvirus 2, strain G; in short: as §6
[24] = system: Vaccinia virus; assay: Antiviral activity against Vaccinia virus infected in HEL cells assessed as inhibition of virus-induced cytopathic effect; type: functional, organism-based; conditions: Orthopoxvirus vaccinia; in short: as §6
[25] = Cytotoxicity against human HEL cells assessed as alteration in cellular morphology by microscopic analysis; type: cell-based
In short: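 Uninfected confluent Vero, CrFK, HEL or HeLa cultures incubated with serial compound dilutions (up to 200 μM) for the same period as the antiviral assays. Minimal toxic concentration is the lowest giving microscopically detectable alteration of cell morphology.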

[26] = Cytotoxicity against human HuH7 cells; type: cell-based; conditions: Huh-7 cells
[27] = Cytotoxicity against human HepAD38 cells; type: cell-based
[28] = system: CCRF-CEM; assay: as §1; type: cell-based; conditions: ccrf-cem; in short: as §2
[29] = system: Hepatitis B virus; assay: Antiviral activity against Hepatitis B virus infected in human HuH7 cells assessed as reduction in viral DNA level treated day 3 to day 8 post transfection by real time quantitative PCR analysis; type: functional, organism-based; conditions: Huh-7

Row | SMILES | IC50 [1] [µM] | EC50 [2] [µM] | EC50 [3] [µM] | EC50 [5] [µM] | EC50 [6] [µM] | EC50 [7] [µM] | CC50 at 7 day [8] [µM] | EC50 [10] [µM] | EC50 [11] [µM] | EC50 [12] [µM] | EC50 [13] [µM] | EC50 [14] [µM] | EC50 [15] [µM] | EC50 [16] [µM] | EC50 [17] [µM] | EC50 [18] [µM] | EC50 [19] [µM] | EC50 [21] [µM] | EC50 [22] [µM] | EC50 [23] [µM] | other results
1 | Nc1ncnc2c1ncn2CCOCP(=O)(O)OP(=O)(O)OP(=O)(O)O | 7 |  |  |  |  |  |  |  |  |  |  |  |  |  |  |  |  |  |  |  | 
2 | C[C@H](Cn1cnc2c(N)ncnc21)OCP(=O)(O)O [TENOFOVIR ANHYDROUS] |  | 4.1 | 7.1 | 0.23 | 8.3 | 3.4 | > 100 | 5.61 | 0.24 | 1.25 | 0.69 | 0.34 | 0.83 | 0.1 | 0.51 | 0.04 | 0.15 | > 200 | > 200 | > 200 | CC50 [4]: > 250 µM; CC50 at 7 day [9]: > 100 µM; EC50 [20]: 2.3 µM; EC50 [24]: > 200 µM; MCC [25]: > 200 µM; CC50 [26]: > 150 µM; CC50 [27]: > 150 µM
3 | C[C@H](Cn1cnc2c(N)ncnc21)OCP(=O)(S)OP(=O)(O)OP(=O)(O)O (stereo not given in full) | 13.9 |  |  |  |  |  |  |  |  |  |  |  |  |  |  |  |  |  |  |  | 
4 | C[C@H](Cn1cnc2c(N)ncnc21)OCP(=O)(O)OP(=O)(O)OP(=O)(O)O | 11.3 |  |  |  |  |  |  |  |  |  |  |  |  |  |  |  |  |  |  |  | 
5 | Nc1ncnc2c1ncn2CCOCP(=O)(O)O [ADEFOVIR] |  | 5.5 | 7 | 1.1 | 7.9 | 3.2 | > 30 | 17.8 | 3.51 | 1.02 | 1.85 | 1.45 | 2.74 | 0.32 | 0.32 | 0.19 | 0.22 | 89 | 20 | 20 | CC50 [28]: 85 µM; EC50 [29]: 6 µM; EC50 [24]: > 200 µM; MCC [25]: > 200 µM; CC50 [26]: > 150 µM; CC50 [27]: > 150 µM
6 | Nc1ncnc2c1ncn2CCOCP(=O)(S)OP(=O)(O)OP(=O)(O)O (stereo not given) | 6.8 |  |  |  |  |  |  |  |  |  |  |  |  |  |  |  |  |  |  |  | 
